This note sets out measurements from PubChem BioAssay.

Each structure is given as a SMILES string. Activity calls are given as the source filed them. Unless noted, no stated cut-off is given here; in the data, active means inhibition above about 30%; inactive means the rest.

The nature of experiment [1]: reduced viability of SK-BR-3 breast cancer cells – cell-based, 24 h, human, pilot screen (AID 572;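 active means viability at or below 10% of carrier control in both of two separate runs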;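 further: compound exposure lasted between 18 and 24 h rather than exactly 24 h; 100% = carrier-treated control wells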). Conditions: SK-BR-3 viability, CellTiter-Glo luminescence, at 10 µM, stronger effect = lower value. (Cellular ATP, detected with luciferase, serves as a proxy for viable cell number.)
A short description of experiment [2]: HUVEC growth inhibition – cell-based, human, primary screen (AID 575;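 active means viability at or below 30% in both replicate assays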;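 further: 100% = median of untreated cell wells with 0.1% DMSO on each plate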). The note with it: HUVEC proliferation, CellTiter-Glo luminescence, 72 h; at 10 µM; stronger effect = lower value. A digest of the protocol:
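system = HUVEC primary cells | amount = 1250 cells/well | buffer or medium = supplemented EBM, 2% fetal bovine serum | dosing = single-point 10 µM, DMSO 0.1% final | times = 72 h compound incubation | detection = CTG luminescence | read-out = % viability relative to median vehicle-well signal on each plate | control set = vehicle and MePR control wells | format = collagen-coated 384-well format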

Experiment [3] is described as follows: H69AR cell proliferation blockers – human, duplicate replicates, primary screen (AID 580;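 active means viability at or under a set limit in both replicates, limit being median viability minus 3 SD, cut at about 48% in these data, passing the limit was not always enough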;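 further: 100% = mean luminescence of untreated wells and 0% = no signal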). Conditions: H69AR lung tumor cells viability, ATP luminescence, 72 h; at 10 µM; stronger effect = lower value.
Experiment [4] in a line: MRP1 drug-resistance reversers in H69AR cells – cell-based, doxorubicin co-treatment, pilot screen (AID 601;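 active means viability loss from added drug above about 55%, and viability with drug at most 40%, in both replicates, limit read from the data, passing the limit was not always enough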). Conditions: CellTiter-Glo, 72 h, at 10 µM; for differential viability (reversal): stronger effect = higher value.
Experiment [5] can be described thus: yeast transport mutant growth inhibition pilot in 384-well plates, post-Golgi transport modulator project (AID 636; in the data active means inhibition above about 31%). Conditions: absorbance 615 nm, about 18 h, stronger effect = higher value.
The nature of experiment [6]: growth suppression of yeast trafficking mutant, preliminary HTS, modulators of trafficking downstream of Golgi apparatus project, 1536-format plate, OD 615 nm (AID 637). Conditions: yeast transport mutant growth, absorbance 615 nm, 18 h; stronger effect = higher value.
The mark [7] stands for this setting: H69AR cells + 2 uM doxorubicin, measured here: viability with 2 uM doxorubicin, stronger effect = lower value.
Where [8] appears, read: H69AR cells, compound alone cytotoxicity.

As usually defined, the viability is a read-out of living cells in per cent, often relative to untreated cells. The inhibition is the drop in the measured response relative to a control, in per cent. Turning to `CC(=O)Oc1ccc(C(c2ccc(OC(C)=O)cc2)c2ccccn2)cc1`, the viability in experiment [1] was 91% (inactive); in experiment [2], 79% (inactive); in experiment [3] it was 94.9% (inactive); in experiment [4] (setting [7]) it was 95.2%; in experiment [4] (setting [8]) it was 94.9%. Also, the differential viability (reversal) in experiment [4] (H69AR cells + 2 uM doxorubicin) is -0.25% (inactive). Besides, the inhibition in experiment [5] was -0.52% (inactive); in experiment [6], 0.83% (inactive).
Consider `CC(C)(Oc1ccc(CCNC(=O)c2ccc(Cl)cc2)cc1)C(=O)O`, for which the viability was 95% (inactive) in experiment [1]; 83.1% (inactive) in experiment [2]; 105% (inactive) in experiment [3]; 96.8% in experiment [4] (setting [7]); 105% in experiment [4] (setting [8]). Also, in experiment [4] (H69AR cells + 2 uM doxorubicin), the differential viability (reversal) is 8.17% (inactive). In addition, the inhibition is -4.29% (inactive) in experiment [5] and -0.67% (inactive) in experiment [6].
Regarding `c1cc(C(c2nnnn2C2CCCC2)N2CCOCC2)ccn1` (centres undefined), the viability was 96.5% (inactive) in experiment [1]; 104% (inactive) in experiment [2]; 91.9% (inactive) in experiment [3]; 92.2% in experiment [4] (setting [7]); 91.9% in experiment [4] (setting [8]). Further, the differential viability (reversal) in experiment [4] (H69AR cells + 2 uM doxorubicin) was -0.285% (inactive). For the same compound, the inhibition in experiment [5] was -8.22% (inactive); in experiment [6] it was 0.16% (inactive).
Turning to `CC1(C)CC(=O)c2sc(NS(C)(=O)=O)nc2C1`, the viability in experiment [1] was 119% (inactive); in experiment [2], 101% (inactive); in experiment [3], 96% (inactive); in experiment [4] (setting [7]) it was 83.2%; in experiment [4] (setting [8]) it was 96%. For the same compound, in experiment [4] (H69AR cells + 2 uM doxorubicin), the differential viability (reversal) is 12.7% (inactive). The results for the inhibition in experiment [5] and in experiment [6] were -6.16% (inactive) and 1.94% (inactive), respectively.
Consider `C=CCn1c(SCC(=O)c2ccccc2)nnc1-c1ccc2c(c1)OCO2`, for which the viability in experiment [1] was 97% (inactive); in experiment [2], 107% (inactive); in experiment [3], 100% (inactive); in experiment [4] (setting [7]), 103%; in experiment [4] (setting [8]), 100%. Also, the differential viability (reversal) in experiment [4] (H69AR cells + 2 uM doxorubicin) was -2.68% (inactive). The values for the inhibition in experiment [5] and in experiment [6] were -1.78% (inactive) and -3.06% (inactive), respectively.
`COc1ccc2cc(C#N)c(N3CCN(Cc4nnnn4CCC(C)C)CC3)nc2c1`: the viability in experiment [1] is 89% (inactive); in experiment [2], 64.5% (inactive); in experiment [3], 79.4% (inactive); in experiment [4] (setting [7]), 71.2%; in experiment [4] (setting [8]), 79.4%. Also, in experiment [4] (H69AR cells + 2 uM doxorubicin), the differential viability (reversal) is 8.18% (inactive). In addition, the inhibition in experiment [5] was -2.93% (inactive); in experiment [6] it was 2.73% (inactive).
For `COc1ccc(CN(CC(=O)NCC2CCCO2)C(=O)CCC(=O)Nc2cc(C)on2)cc1` (centres undefined), the viability in experiment [1] was 77% (inactive); in experiment [2], 95.1% (inactive); in experiment [3] it was 89.4% (inactive); in experiment [4] (setting [7]), 93.4%; in experiment [4] (setting [8]), 89.4%. In experiment [4] (H69AR cells + 2 uM doxorubicin), the differential viability (reversal) is -4.07% (inactive). In addition, the inhibition in experiment [5] was 4.53% (inactive); in experiment [6] it was 9.27% (inactive).
As for `CCC(C)n1ncn(-c2ccc(N3CCN(c4ccc(OCC5COC(Cn6cncn6)(c6ccc(Cl)cc6Cl)O5)cc4)CC3)cc2)c1=O` (centres undefined), the viability was 84% (inactive) in experiment [1]; 7.76% (active) in experiment [2]; 69.8% (inactive) in experiment [3]; 71.8% in experiment [4] (setting [7]); 69.8% in experiment [4] (setting [8]). Also, in experiment [4] (H69AR cells + 2 uM doxorubicin), the differential viability (reversal) was -1.92% (inactive). Further, the inhibition in experiment [5] was 100% (active); in experiment [6], 96.7% (active).
Consider `c1ccc(-c2nc3cnccn3c2Nc2ccc3c(c2)OCCO3)cc1`, for which the viability in experiment [1] was 96% (inactive); in experiment [2], 107% (inactive); in experiment [3], 91.5% (inactive); in experiment [4] (setting [7]) it was 52.9%; in experiment [4] (setting [8]), 91.5%. Also, the differential viability (reversal) in experiment [4] (H69AR cells + 2 uM doxorubicin) is 38.5% (inactive). Further, the inhibition was -5.47% (inactive) in experiment [5] and -1.27% (inactive) in experiment [6].
As to `CCOc1cccc2cc(C(=O)N3CCN(C/C=C/c4ccccc4)CC3)c(=O)oc12`, the viability is 89% (inactive) in experiment [1]; 106% (inactive) in experiment [2]; 91.4% (inactive) in experiment [3]; 68.6% in experiment [4] (setting [7]); 91.4% in experiment [4] (setting [8]). Moreover, the differential viability (reversal) in experiment [4] (H69AR cells + 2 uM doxorubicin) is 22.8% (inactive). Also, the results for the inhibition in experiment [5] and in experiment [6] were -5.68% (inactive) and -4.73% (inactive), respectively.
With `COc1ccc(OC)c(S(=O)(=O)Nc2ccccc2SC)c1`, the viability is 72% (inactive) in experiment [1]; 83.7% (inactive) in experiment [2]; 100% (inactive) in experiment [3]; 81% in experiment [4] (setting [7]); 100% in experiment [4] (setting [8]). In addition, the differential viability (reversal) in experiment [4] (H69AR cells + 2 uM doxorubicin) is 18.9% (inactive). For the same compound, the figures for the inhibition in experiment [5] and in experiment [6] were -5.34% (inactive) and -1.45% (inactive), respectively.
Regarding `O=C(c1cccnc1)N1CCN(C(=O)c2ccccc2F)CC1`, the viability in experiment [1] was 97% (inactive); in experiment [2], 98.5% (inactive); in experiment [3] it was 97.2% (inactive); in experiment [4] (setting [7]), 85.7%; in experiment [4] (setting [8]), 97.2%. The differential viability (reversal) in experiment [4] (H69AR cells + 2 uM doxorubicin) is 11.5% (inactive). For the same compound, the values for the inhibition in experiment [5] and in experiment [6] were -4% (inactive) and -5.09% (inactive), respectively.
On to `Cc1cccc2c(=O)oc(-c3ccc4c(c3)C(=O)N(CC3CCCO3)C4=O)nc12` (centres undefined), for which the viability in experiment [1] is 95% (inactive); in experiment [2], 101% (inactive); in experiment [3], 98.7% (inactive); in experiment [4] (setting [7]) it was 92.8%; in experiment [4] (setting [8]), 98.7%. In addition, the differential viability (reversal) in experiment [4] (H69AR cells + 2 uM doxorubicin) was 5.85% (inactive). Besides, the inhibition in experiment [5] was -4.25% (inactive); in experiment [6], 6.77% (inactive).
As for `CCN1C(=O)C2(C(C#N)=C(N)Oc3n[nH]c(C(C)C)c32)c2ccccc21` (centres undefined), the viability was 113% (inactive) in experiment [1]; 103% (inactive) in experiment [2]; 89.2% (inactive) in experiment [3]; 90.2% in experiment [4] (setting [7]); 89.2% in experiment [4] (setting [8]). Besides, the differential viability (reversal) in experiment [4] (H69AR cells + 2 uM doxorubicin) is -1.03% (inactive). Besides, the inhibition was -8.9% (inactive) in experiment [5] and -0.81% (inactive) in experiment [6].
For `O=C1c2ccccc2C(=O)N1c1cccc(-c2nc3ccccc3o2)c1`, the viability is 114% (inactive) in experiment [1]; 72.5% (inactive) in experiment [2]; 111% (inactive) in experiment [3]; 103% in experiment [4] (setting [7]); 111% in experiment [4] (setting [8]). Also, the differential viability (reversal) in experiment [4] (H69AR cells + 2 uM doxorubicin) was 7.94% (inactive). Moreover, the inhibition in experiment [5] is -4.13% (inactive); in experiment [6], -3.09% (inactive).
Consider `Cn1c(=O)n(CCC(=O)O)c2ccccc21`, for which the viability was 93% (inactive) in experiment [1]; 111% (inactive) in experiment [2]; 97.2% (inactive) in experiment [3]; 84.1% in experiment [4] (setting [7]); 97.2% in experiment [4] (setting [8]). Moreover, the differential viability (reversal) in experiment [4] (H69AR cells + 2 uM doxorubicin) was 13.1% (inactive). The inhibition in experiment [5] is -7.67% (inactive); in experiment [6], 5% (inactive).
Turning to `CC(CCc1ccccc1)NC(=O)C1CCN(S(=O)(=O)c2cnc[nH]2)CC1` (centres undefined), the viability is 110% (inactive) in experiment [1]; 96.4% (inactive) in experiment [2]; 91.3% (inactive) in experiment [3]; 81.1% in experiment [4] (setting [7]); 91.3% in experiment [4] (setting [8]). For the same compound, the differential viability (reversal) in experiment [4] (H69AR cells + 2 uM doxorubicin) is 10.2% (inactive). Moreover, the values for the inhibition in experiment [5] and in experiment [6] were -9.73% (inactive) and -3.45% (inactive), respectively.
Take `CCOC(=O)C1CCN(CC(=O)c2c(C)[nH]c3ccccc23)CC1`: the viability in experiment [1] was 100% (inactive); in experiment [2], 112% (inactive); in experiment [3], 92.6% (inactive); in experiment [4] (setting [7]) it was 91.9%; in experiment [4] (setting [8]), 92.6%. In addition, the differential viability (reversal) in experiment [4] (H69AR cells + 2 uM doxorubicin) is 0.74% (inactive). Besides, the inhibition is -0.67% (inactive) in experiment [5] and -2.73% (inactive) in experiment [6].
